Activity calls are given as the source filed them. The calls are words filed in the database; no cut-off is given here.

The source of these data is ChEMBL document CHEMBL3779767, “Identification of potent and selective MTH1 inhibitors” (Bioorg Med Chem Lett, 2016).

The nature of data set [1]: Permeability across MDCK cells. Format: ADME, cell-based, Canis lupus familiaris. The note with it: dog, read-out: permeability. The essentials: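 Measured across a confluent MDCK cell monolayer; apparent permeability is reported together with the efflux ratio.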
Data set [2] is described as follows: Efflux ratio of permeability in MDCK cells. The format is ADME, cell-based, Canis lupus familiaris. The note with it: dog. The essentials:
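Permeability measured across a confluent MDCK cell monolayer, with the efflux ratio reported alongside the permeability value.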

Data set [3] can be described thus: Plasma protein binding in human. The format is ADME, cell-free. The note with it: read-out: PPB (converted).
Data set [4] relates to Liver microsome. Briefly: Intrinsic clearance in human liver microsomes. The format is ADME.
Data set [5] in a line: Half life in human liver microsomes. The format is ADME. The essentials:
(§1)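 Incubated with human or mouse liver microsomes; the read-out was intrinsic clearance alongside half-life, given in hours.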

A short description of data set [6]: Intrinsic clearance in mouse liver microsomes. The format is ADME.
Data set [7] can be described thus: Half life in mouse liver microsomes. Format: ADME. The essentials: as §1
The nature of data set [8]: Half life in rat plasma. Format: ADME, cell-free. The essentials:
(§2)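 Plasma stability was measured in human and rat plasma, with half-life reported in hours.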

A short description of data set [9]: Half life in human plasma. Format: ADME, cell-free. The essentials:
as §2

The nature of data set [10]: Cytotoxicity against human WI38 cells assessed as change in phenotypic response measured after prolonged treatment. The format is cell-based. The note with it: wi-38.
Data set [11] deals with NCI-H358. Description: Antiproliferative activity against human NCI-H358 cells assessed as change in phenotypic response measured after prolonged treatment. Format: functional, cell-based.
Data set [12] has as its system NCI-H460. Description: Antiproliferative activity against human NCI-H460 cells assessed as change in phenotypic response measured after prolonged treatment. Format: functional, cell-based.
Data set [13] relates to A549. Briefly: Antiproliferative activity against human A549 cells assessed as change in phenotypic response measured after prolonged treatment. The format is functional, cell-based.
The nature of data set [14]: Cytotoxicity against human 293T cells assessed as change in phenotypic response measured after prolonged treatment. Format: cell-based. The note with it: hek-293t.
For data set [15], the system named is HeLa. Briefly: Antiproliferative activity against human HeLa cells assessed as change in phenotypic response measured after prolonged treatment. The format is functional, cell-based.
Data set [16] concerns MDA-MB-231. Description: Antiproliferative activity against human MDA-MB-231 cells assessed as change in phenotypic response measured after prolonged treatment. The format is functional, cell-based.
Data set [17] has as its system HCT-116. Description: Antiproliferative activity against human HCT116 cells assessed as change in phenotypic response measured after prolonged treatment. The format is functional, cell-based.
In data set [18] the test system is SW480. Briefly: Antiproliferative activity against human SW480 cells assessed as change in phenotypic response measured after prolonged treatment. Format: functional, cell-based.
For data set [19], the system named is SAOS-2. Description: Antiproliferative activity against human Saos2 cells assessed as change in phenotypic response measured after prolonged treatment. Format: functional, cell-based.
Data set [20] has as its system U2OS. Briefly: Antiproliferative activity against human U2OS cells assessed as change in phenotypic response measured after prolonged treatment. The format is functional, cell-based.
For data set [21], the system named is BJ. Description: Cytotoxicity against human BJ cells assessed as change in phenotypic response up to 50 uM. The format is cell-based.
The nature of data set [22]: Cytotoxicity against human WI38 cells assessed as change in phenotypic response up to 50 uM. Format: cell-based. The note with it: wi-38.
Data set [23] relates to HMEC. Briefly: Cytotoxicity against human HMEC cells assessed as change in phenotypic response up to 50 uM. The format is cell-based.
Data set [24] has as its system MRC5. Briefly: Cytotoxicity against human MRC5 cells assessed as change in phenotypic response up to 50 uM. Format: cell-based.
In data set [25] the test system is NCI-H460. Description: Antiproliferative activity against human NCI-H460 cells assessed as change in phenotypic response up to 50 uM. The format is functional, cell-based.
Data set [26] has as its system A549. Briefly: Antiproliferative activity against human A549 cells assessed as change in phenotypic response up to 50 uM. Format: functional, cell-based.
A short description of data set [27]: Cytotoxicity against human 293T cells assessed as change in phenotypic response up to 50 uM. Format: cell-based. The note with it: hek-293t.
In data set [28] the test system is HeLa. Description: Antiproliferative activity against human HeLa cells assessed as change in phenotypic response up to 50 uM. Format: functional, cell-based.
For data set [29], the system named is MDA-MB-231. Description: Antiproliferative activity against human MDA-MB-231 cells assessed as change in phenotypic response up to 50 uM. The format is functional, cell-based.
Data set [30] has as its system HCT-116. Briefly: Antiproliferative activity against human HCT116 cells assessed as change in phenotypic response up to 50 uM. Format: functional, cell-based.
Data set [31] relates to SW480. Description: Antiproliferative activity against human SW480 cells assessed as change in phenotypic response up to 50 uM. The format is functional, cell-based.
For data set [32], the system named is SAOS-2. Description: Antiproliferative activity against human Saos2 cells assessed as change in phenotypic response up to 50 uM. The format is functional, cell-based.
The subject of data set [33] is U2OS. Briefly: Antiproliferative activity against human U2OS cells assessed as change in phenotypic response up to 50 uM. Format: functional, cell-based.
Data set [34] deals with BJ. Description: Cytotoxicity against human BJ cells assessed as change in phenotypic response measured after prolonged treatment. Format: cell-based.
Data set [35] relates to HMEC. Briefly: Cytotoxicity against human HMEC cells assessed as change in phenotypic response measured after prolonged treatment. Format: cell-based.
The test system of data set [36] is MRC5. Description: Cytotoxicity against human MRC5 cells assessed as change in phenotypic response measured after prolonged treatment. The format is cell-based.
The subject of data set [37] is UOK 262. Briefly: Antiproliferative activity against human UOK 262 cells assessed as change in phenotypic response up to 50 uM. The format is functional, cell-based.
The test system of data set [38] is UOK 262. Description: Antiproliferative activity against human UOK 262 cells assessed as change in phenotypic response measured after prolonged treatment. The format is functional, cell-based.
In data set [39] the test system is NCI-H358. Description: Antiproliferative activity against human NCI-H358 cells assessed as change in phenotypic response up to 50 uM. Format: functional, cell-based.
Data set [40] has as its system MRC5. Briefly: Cytotoxicity against human MRC5 cells assessed as change in phenotypic response. Format: cell-based.
Data set [41] has as its system HMEC. Description: Cytotoxicity against human HMEC cells assessed as change in phenotypic response. Format: cell-based.
The subject of data set [42] is BJ. Briefly: Cytotoxicity against human BJ cells assessed as change in phenotypic response. The format is cell-based.
Data set [43] can be described thus: Cytotoxicity against human WI38 cells assessed as change in phenotypic response. Format: cell-based. The note with it: wi-38.
The subject of data set [44] is NCI-H460. Description: Antiproliferative activity against human NCI-H460 cells assessed as change in phenotypic response. The format is functional, cell-based.
For data set [45], the system named is U2OS. Briefly: Antiproliferative activity against human U2OS cells assessed as change in phenotypic response. The format is functional, cell-based.
The subject of data set [46] is SAOS-2. Briefly: Antiproliferative activity against human Saos2 cells assessed as change in phenotypic response. Format: functional, cell-based.
For data set [47], the system named is SW480. Description: Antiproliferative activity against human SW480 cells assessed as change in phenotypic response. Format: functional, cell-based.
For data set [48], the system named is HCT-116. Briefly: Antiproliferative activity against human HCT116 cells assessed as change in phenotypic response. Format: functional, cell-based.
For data set [49], the system named is MDA-MB-231. Briefly: Antiproliferative activity against human MDA-MB-231 cells assessed as change in phenotypic response. Format: functional, cell-based.
Data set [50] concerns HeLa. Description: Antiproliferative activity against human HeLa cells assessed as change in phenotypic response. Format: functional, cell-based.
A short description of data set [51]: Cytotoxicity against human 293T cells assessed as change in phenotypic response. The format is cell-based. The conditions noted are these: hek-293t.
Data set [52] concerns A549. Briefly: Antiproliferative activity against human A549 cells assessed as change in phenotypic response. Format: functional, cell-based.
Data set [53] in a line: Plasma protein binding in human plasma at 10 uM after 4 hrs by LC-MS/MS analysis. The format is ADME, cell-free. The note with it: read-out: PPB (converted).
In data set [54] the test system is Liver microsome. Description: Intrinsic clearance in human liver microsomes at 1 uM up to 40 mins by LC-MS/MS analysis. The format is ADME.

As to `Cc1cnc(N)nc1OCC(C)(C)C`, the Papp in data set [1] worked out at 37 ×10⁻⁶ cm/s. In addition, the efflux ratio in [2] was found to be 0.8. In [3], the fraction unbound is 0.06. Besides, the results for the CLH (with Liver microsome [4]; in data set [6]) were 82 µL/min/mg and 280 µL/min/mg, respectively. In addition, the half-life in data set [5] is 0.5 h; in data set [7], 0.3 h; in [8], 20 h; in data set [9], 19 h. Also, the Activity entry (in data set [10]; in [14]; in the data set on BJ [21]; in data set [22]; with HMEC [23]; in the data set on MRC5 [24]) was “Non-toxic” in each case. For the same compound, the Activity result (in data set [27]; in the data set with BJ [34]; with HMEC [35]; with MRC5 [36]) was “Non-toxic” in each case. In addition, the outcome in the data set with NCI-H358 [11], in the data set with NCI-H460 [12], in the data set with A549 [13], with HeLa [15], with MDA-MB-231 [16] and with HCT-116 [17] was inactive. Further, the outcome with SW480 [18], in the data set on SAOS-2 [19], in the data set with U2OS [20], in the data set with NCI-H460 [25], in the data set with A549 [26] and in the data set on HeLa [28] was inactive. The outcome in the data set on MDA-MB-231 [29], with HCT-116 [30], in the data set with SW480 [31], in the data set with SAOS-2 [32], in the data set on U2OS [33] and in the data set on UOK 262 [37] was inactive. The outcome with UOK 262 [38] and with NCI-H358 [39] was inactive.
Consider `Nc1nc(NC2CC2)cc(-c2cccc(Cl)c2Cl)n1`, for which the Activity result (in the data set on MRC5 [40]; in the data set on HMEC [41]; in the data set on BJ [42]; in [43]; in data set [51]) was “Toxic” throughout. For the same compound, the result in the data set on NCI-H460 [44], in the data set with U2OS [45], in the data set with SAOS-2 [46], in the data set with SW480 [47], in the data set on HCT-116 [48] and in the data set with MDA-MB-231 [49] was Active. The outcome in the data set with HeLa [50] and in the data set on A549 [52] was Active.
Regarding `CNc1cc(-c2cccc(Cl)c2Cl)nc(N)n1`, the Papp in [1] was found to be 30 ×10⁻⁶ cm/s. Moreover, the efflux ratio in [2] was 0.8. In addition, the fraction unbound at 4 h, 10 µM in data set [53] was 0.08. Further, the CLH with Liver microsome [54] was found to be 54 µL/min/mg. In addition, the Activity result (in the data set with MRC5 [40]; with HMEC [41]; in the data set with BJ [42]; in [43]; in data set [51]) was “Toxic” throughout. In addition, the result with NCI-H460 [44], in the data set on U2OS [45], in the data set with SAOS-2 [46], with SW480 [47], with HCT-116 [48] and with MDA-MB-231 [49] was Active. Moreover, the result with HeLa [50] and in the data set with A549 [52] was Active.
